Measured values: ChEMBL document CHEMBL4261590, “Design, synthesis, and evaluation of chalcone analogues incorporate α,β-Unsaturated ketone functionality as anti-lung cancer agents via evoking ROS to induce pyroptosis” (Eur J Med Chem, 2018)
Active and inactive are the calls of the source. The calls are words filed in the database; no cut-off is given here.

How the values were obtained:
[1] = test system: NCI-H460; test: Antiproliferative activity against human NCI-H460 cells at 5 uM after 72 hrs by MTT assay; type: functional, cell-based
In short: (§1)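 Single-concentration screen at 5 μM. Cells seeded at 3000 per well, cultured overnight, treated 72 h. MTT (5 mg/mL stock) added for 4 h, formazan dissolved in DMSO, absorbance at 490 nm. Growth inhibition rate = [1 − A treated/A control]×100%.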

[2] = test system: NCI-H1975; test: Antiproliferative activity against human NCI-H1975 cells at 5 uM after 72 hrs by MTT assay; type: functional, cell-based; in short: as §1
[3] = test system: A549; test: Antiproliferative activity against human A549 cells at 5 uM after 72 hrs by MTT assay; type: functional, cell-based; in short: as §1
[4] = test system: NCI-H1975; test: Antiproliferative activity against human NCI-H1975 cells after 72 hrs by MTT assay; type: functional, cell-based; details: NCI-H1975, 72 h
In short: (§2)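 Cells seeded at 3000 per well, cultured overnight, then exposed to compounds for 72 h at 37 °C, 5% CO2. MTT (5 mg/mL stock) added for 4 h, formazan dissolved in DMSO, absorbance read at 490 nm. Inhibition calculated as [1 − A treated/A control]×100%, and IC50 derived from the inhibition data. Mean ± SEM of three independent experiments.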

[5] = test system: NCI-H460; test: Antiproliferative activity against human NCI-H460 cells after 72 hrs by MTT assay; type: functional, cell-based; details: NCI-H460, 72 h; in short: as §2
[6] = test system: A549; test: Antiproliferative activity against human A549 cells after 72 hrs by MTT assay; type: functional, cell-based; details: A549, 72 h; in short: as §2
[7] = test system: NCI-H460; test: Antiproliferative activity against human NCI-H460 cells at 5 uM after 12 to 72 hrs by MTT assay; type: functional, cell-based; details: TDE = time-dependent effect
In short: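 Time course at 5 μM, with exposures of 12, 24, 48 and 72 h. Cells seeded at 3000 per well after overnight attachment. Viability read by MTT (5 mg/mL stock, 4 h), formazan dissolved in DMSO, absorbance at 490 nm.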

[8] = test system: NCI-H460; test: Inhibition of colony formation in human NCI-H460 cells after 12 hrs by crystal violet staining-based assay; type: functional, cell-based
In short: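 Cells seeded at 1000 per well and grown overnight. Exposed to compounds at 1.25, 2.5 and 5 μM for 12 h, then switched to normal medium for about 8 days. Colonies stained with crystal violet and photographed.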

[9] = (§3) Acute toxicity in BALB/c mouse assessed as mortality at 500 mg/kg, ip administered as single dose on day 1 measured during 14 days; type: organism-based; details: BALB/c, in vivo
In short: (§4)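 Male wild-type BALB/c mice (26-33 g), randomised into groups of n=6 (vehicle, reference agent, test). Single intraperitoneal injection at 500 mg/kg on the first day only. Housed on a 12 h light-dark cycle at 25 °C with free water and diet. Deaths recorded over 14 days, then all animals euthanised.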

[10] = test system: NCI-H460; test: Induction of pyroptosis in human NCI-H460 cells assessed as release of cellular content at 20 uM after 19 to 24 hrs by bright field microscopic analysis; type: functional, cell-based
In short: (§5)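 Cells plated at 300,000/well 24 h before stimulation, then exposed to compound at 20 μM for 19 and 24 h. Cisplatin (20 μg/mL, 24 h) run alongside, with DMSO-treated cells as control. Morphology recorded by static bright-field microscopy.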

[11] = test system: NCI-H460; test: Induction of intracellular ROS accumulation in human NCI-H460 cells pre-treated with 5 mM NAC for 1 hr followed by compound addition at 10 uM for 3 hrs by DCFH-DA staining-based flow cytometric analysis; type: functional, cell-based
In short: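 Cells plated at 300,000/well for 24 h, pretreated with 5 mM NAC for 1 h, then given compound at 10 μM for 3 h. Loaded with DCFH-DA (10 μM) for 30 min at 37 °C in the dark in serum-free medium. Read by flow cytometry.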

[12] = test system: NCI-H460; test: Induction of pyroptosis in human NCI-H460 cells assessed as reduction in pro-caspase-3 protein expression at 5 uM by Western blot analysis; type: functional, cell-based; details: TDE = time-dependent effect
[13] = test system: NCI-H460; test: Inhibition of colony formation in human NCI-H460 cells preincubated with 5 mM NAC for 1 hr followed by compound addition at 5 uM after 12 hrs by crystal violet staining-based assay; type: functional, cell-based
In short: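 Cells pre-incubated with 5 mM NAC for 1 h, then exposed to compound at 5 μM for 12 h. Medium replaced with fresh medium and colonies grown about 8 days. Colonies stained with crystal violet and imaged.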

[14] = test system: Mus musculus; test: as §3; type: organism-based; details: in vivo, 336 h; in short: as §4
[15] = test system: NCI-H460; test: Induction of pyroptosis in human NCI-H460 cells pretreated with 20 mM NAC for 4 hrs followed by compound addition assessed as at 20 uM after 24 hrs by bright field microscopic analysis; type: functional, cell-based
In short: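 Cells plated at 300,000/well, pretreated with NAC (20 mM) for 4 h, then given compound at 20 μM for 24 h. Pyroptotic morphology recorded by bright-field microscopic imaging, with DMSO-treated cells as control.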

[16] = test system: NCI-H460; test: Induction of pyroptosis in human NCI-H460 cells assessed as cytoplasmic swelling at 20 uM after 19 to 24 hrs by bright field microscopic analysis; type: functional, cell-based; in short: as §5
[17] = test system: NCI-H460; test: Induction of pyroptosis in human NCI-H460 cells at 20 uM assessed as loss of osmotic potential at 20 uM after 19 to 24 hrs by bright field microscopic analysis; type: functional, cell-based; in short: as §5
[18] = test system: NCI-H460; test: Antiproliferative activity against human NCI-H460 cells assessed as reduction in cell viability preincubated with 5 mM NAC for 1 hr followed by compound addition at 5 uM after 48 hrs by MTT assay; type: functional, cell-based
In short: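 Cells pre-incubated with 5 mM NAC for 1 h, then exposed to compound at 5 μM for 48 h. Viability read by MTT at 490 nm after formazan solubilisation in DMSO. Groups compared against compound-only and NAC-only treatments.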

[19] = test system: NCI-H460; test: Induction of intracellular ROS accumulation in human NCI-H460 cells at 10 uM after 3 to 24 hrs by DCFH-DA staining-based flow cytometric analysis; type: functional, cell-based
In short: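 Cells plated at 300,000/well for 24 h, then treated at 10 μM for 3, 6, 12 and 24 h. Switched to serum-free medium and loaded with DCFH-DA (10 μM) for 30 min at 37 °C in the dark. Cells collected and analysed by flow cytometry.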

Structure (SMILES)	Activity [1]	Activity [2]	Activity [3]	also measured
C=CC(=O)Nc1ccc(C(=O)/C=C/c2ccc(Cl)cc2)cc1	Active	Active	inactive	–
C=CC(=O)Nc1ccc(C(=O)/C=C/c2ccccc2C(F)(F)F)cc1	Active	Active	Active	–
C=CC(=O)Nc1ccc(C(=O)/C=C/c2ccccc2)cc1	Active	Active	–	–
COc1cc(O)c(CC=C(C)C)c(O)c1C(=O)/C=C/c1ccc(O)cc1 [XANTHOHUMOL]	–	–	–	IC50 [4]: 13 µM; IC50 [5]: 7.5 µM; IC50 [6]: 11.9 µM
C=CC(=O)Nc1ccc(C(C)=O)cc1	Active	Active	Active	–
C=CC(=O)Nc1ccc(C(=O)/C=C/c2ccc(Cl)cc2Cl)cc1	Active	Active	–	–
C=CC(=O)Nc1ccc(C(=O)/C=C/c2cc(OC)c(OC)c(OC)c2)cc1	Active	Active	–	Activity [7]: Tde; inhibition [8]: Dose-dependent effect; IC50 [4]: 5.4 µM; IC50 [5]: 2 µM; IC50 [6]: 4 µM
C=CC(=O)Nc1ccc(C(=O)/C=C/c2cc(OC)ccc2F)cc1	Active	Active	–	–
C=CC(=O)Nc1ccc(C(=O)/C=C/c2cccc(Cl)c2Cl)cc1	Active	Active	–	–
Nc1ccc(C(=O)/C=C/c2ccccc2Cl)cc1	Active	Active	Active	–
C=CC(=O)Nc1ccc(C(=O)/C=C/c2cc(OC)ccc2OC)cc1	Active	Active	–	–
O=C1/C(=C/c2ccccc2F)CNC/C1=C\c1ccccc1F	–	–	–	mortality at 336 h [9]: 33.3%
C=CC(=O)Nc1ccc(C(=O)/C=C/c2cccc(F)c2)cc1	Active	Active	–	–
C=CC(=O)Nc1ccc(C(=O)/C=C/c2ccc(N(C)C)cc2)cc1	Active	Active	inactive	–
C=CC(=O)Nc1ccc(C(=O)/C=C/c2ccc(F)c(F)c2)cc1	Active	Active	inactive	–
C=CC(=O)Nc1ccc(C(=O)/C=C/c2ccc(OC)c(OC)c2)cc1	Active	Active	inactive	–
C=CC(=O)Nc1ccc(C(=O)/C=C/c2ccccc2Cl)cc1	Active	Active	Active	Activity [10]: Active; Activity [7]: Tde; inhibition [8]: Dose-dependent effect; Activity [11]: inactive; Activity [12]: Tde; inhibition [13]: inactive; Activity [14]: Non-Toxic; IC50 [4]: 5.7 µM; Activity [15]: inactive; Activity [16]: Active; Activity [17]: Active; IC50 [5]: 2.3 µM; Activity [18]: inactive; Activity [19]: Active; IC50 [6]: 3.2 µM
C=CC(=O)Nc1ccc(C(=O)/C=C/c2c(F)cccc2F)cc1	Active	Active	–	–
C=CC(=O)Nc1ccc(C(=O)/C=C/c2ccc(OC)cc2)cc1	Active	Active	inactive	–
C=CC(=O)Nc1ccc(C(=O)/C=C/c2cccc(OC)c2OC)cc1	Active	Active	–	–
C=CC(=O)Nc1ccc(C(=O)/C=C/c2ccccc2F)cc1	Active	Active	–	–
C=CC(=O)Nc1ccc(C(=O)/C=C/c2ccc(Cl)c(Cl)c2)cc1	Active	Active	inactive	–
C=CC(=O)Nc1ccc(C(=O)/C=C/c2ccccc2Br)cc1	Active	Active	–	Activity [7]: Tde; inhibition [8]: Dose-dependent effect; IC50 [4]: 5.2 µM; IC50 [5]: 2.2 µM; IC50 [6]: 4.4 µM
